The values that follow come from ChEMBL document CHEMBL5236609, “Optimization of 1,2,4-Triazole-3-thiones toward Broad-Spectrum Metallo-β-lactamase Inhibitors Showing Potent Synergistic Activity on VIM- and NDM-1-Producing Clinical Isolates” (J Med Chem, 2022).

Each structure is given as a SMILES string. The source made the active and inactive calls. Some results are limits rather than exact numbers.

Series [1] addresses T1, Aminopeptidase N (Sus scrofa) (UniProt P15145).
T1 sequence (whole entry): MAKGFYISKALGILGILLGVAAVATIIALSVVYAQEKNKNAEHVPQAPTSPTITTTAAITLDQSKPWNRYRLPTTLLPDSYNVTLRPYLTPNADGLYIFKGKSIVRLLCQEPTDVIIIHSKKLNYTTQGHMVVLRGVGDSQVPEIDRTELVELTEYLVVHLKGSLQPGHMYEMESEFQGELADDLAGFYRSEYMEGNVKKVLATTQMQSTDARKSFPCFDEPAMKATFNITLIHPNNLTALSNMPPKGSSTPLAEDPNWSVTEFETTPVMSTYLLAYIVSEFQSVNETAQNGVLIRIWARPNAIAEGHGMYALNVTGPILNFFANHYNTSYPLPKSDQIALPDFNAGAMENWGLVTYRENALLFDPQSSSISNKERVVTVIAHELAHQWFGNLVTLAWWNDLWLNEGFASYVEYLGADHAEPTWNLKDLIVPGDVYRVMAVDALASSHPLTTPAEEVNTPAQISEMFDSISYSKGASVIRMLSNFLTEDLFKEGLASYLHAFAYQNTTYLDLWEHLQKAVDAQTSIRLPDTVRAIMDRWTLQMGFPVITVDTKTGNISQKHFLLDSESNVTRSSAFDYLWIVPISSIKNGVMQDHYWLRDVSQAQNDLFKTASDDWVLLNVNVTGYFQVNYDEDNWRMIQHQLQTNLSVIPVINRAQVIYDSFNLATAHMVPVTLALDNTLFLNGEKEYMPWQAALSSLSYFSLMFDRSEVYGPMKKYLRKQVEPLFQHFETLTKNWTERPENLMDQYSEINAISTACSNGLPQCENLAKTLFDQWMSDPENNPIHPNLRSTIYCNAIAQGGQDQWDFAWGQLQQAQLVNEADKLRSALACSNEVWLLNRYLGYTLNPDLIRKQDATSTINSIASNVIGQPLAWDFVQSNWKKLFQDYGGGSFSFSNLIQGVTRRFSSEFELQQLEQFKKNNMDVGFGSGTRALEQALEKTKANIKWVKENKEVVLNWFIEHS
Nature of the series: Inhibition of porcine APN using fluorogenic substrate H-Leu-AMC measured for 1 h rat 100 uM relative to control.

Series [2] in a line: Inhibition of bacterial VIM-1 (unknown origin) expressed in Escherichia coli EXPRESS BL21(DE3) assessed as inhibition constant by measuring rate of substrate hydrolysis by UV-visible spectrophotometry. The arrangement: species or system Bacteria. Put shortly:
(§1)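 Reporter-substrate assay with purified MBL (1–70 nM final) in 50 mM HEPES pH 7.5 at 30 °C. […] Inhibitor 0.5–1000 μM final. Ki derived from the v0/vi vs [I] slope assuming competitive inhibition, or from a Dixon plot. Ki given when inhibition >70%, otherwise % inhibition at 100 μM. Triplicate.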

Series [3] relates to Klebsiella pneumoniae. Nature of the series: Antimicrobial activity against blaVIM-4-producing multidrug-resistant Klebsiella pneumoniae VA-416/02 clinical isolate assessed as meropenem MIC at 32 ug/ml by broth microdilution method (reference value: […] ug/ml). In kind it is functional. Particulars: dose 32 µg/ml. Put shortly: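 Inoculum was 5×10^4 CFU/well. Each inhibitor was present at a fixed 32 μg/mL, and MICs were also taken without inhibitor.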
Background: Dilution methods test growth across graded concentrations, often in twofold steps.

A short description of series [4]: Cytotoxicity against human HeLa cells assessed as LDH release incubated for 24 hrs by membrane integrity assay. The series is classed as toxicity, cell-based. Put shortly: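 HeLa cells (20,000/well) exposed to compound up to 250 μM for 24 h at 37 °C, 5% CO2 in DMEM with 10% FBS, 4.5 mg/mL glucose and 2 mM L-glutamine. LDH release expressed as % of Triton X-100 maximum lysis; IC50 is the concentration giving 50% cytotoxicity.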
For orientation: Release of lactate dehydrogenase indicates damage to the cell membrane.

In series [5] the test system is Bacteria. The series is described as follows: Inhibition of bacterial NDM-1 (unknown origin) assessed as Zn(II) content in protein at 48 uM at 48 uM by overnight equilibrium dialysis. Put shortly: (§2)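 VIM-2 or NDM-1 (3 μM final) in 50 mM HEPES pH 7.5 mixed with compound at 0–48 μM. Incubated 1 h on ice, then dialysed overnight at 4 °C against 50 mM HEPES pH 7.5. Zn(II) content measured by atomic absorption at 213.86 nm against a zinc standard curve. Each point averages three samples.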
(Equilibrium dialysis compares concentrations on both sides of a semipermeable membrane.)

Series [6] concerns Bacteria. The series is described as follows: Inhibition of bacterial IMP-1 (unknown origin) expressed in Escherichia coli EXPRESS BL21(DE3) assessed as inhibition constant by measuring rate of substrate hydrolysis at 100 uM by UV-visible spectrophotometry relative to control. Put shortly:
as §1

Series [7] is described as follows: Binding affinity to Zn(II) assessed as change in enthalpy by isothermal calorimetric assay.
Series [8] can be described thus: Chelation of Zn(II) in bacterial VIM-2 (unknown origin) by isothermal calorimetric assay. In outline: (§3)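 ITC at 25 °C. VIM-2 at 19 μM in 10 mM HEPES-NaOH, 0.15 M NaCl, pH 7.5 with DMSO matched to 1%, titrated with compound at 200 μM: one 0.5 μL injection, then 19 × 2 μL at 150 s intervals. Buffer dilution heats subtracted. Nonlinear fit gives n, Ka and ΔH°; values regarded as apparent.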

Series [9] in a line: Chelation of Zn(II) in bacterial NDM-1 (unknown origin) by isothermal calorimetric assay.
Series [10] deals with Bacteria. The series is described as follows: Inhibition of bacterial VIM-2 (unknown origin) assessed as decrease in Zn(II) content in protein at 50 uM by native MS analysis. In outline: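 Purified VIM-2 or NDM-1 was given 2 mM TCEP and 2 equiv ZnCl2, incubated 1 h, and dialysed overnight into 100 mM ammonium acetate pH 7.5. Enzyme at 10 μM was then incubated 5 min with 50 μM compound. Positive-mode nanoESI on an Orbitrap, scanning m/z 1000–4000. Species assigned from deconvoluted masses.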

In series [11] the test system is Bacteria. Nature of the series: Inhibition of bacterial VIM-2 (unknown origin) assessed as Zn(II) content in protein at >5 uM by overnight equilibrium dialysis. Put shortly: as §2
A short description of series [12]: Binding affinity to Zn(II) assessed as dissociation constant by isothermal calorimetric assay.
The subject of series [13] is Bacteria. The series is described as follows: Binding affinity to bacterial VIM-2 (unknown origin) assessed as change in entropy by isothermal calorimetric assay. In outline: as §3
Series [14] has as its system Klebsiella pneumoniae. Nature of the series: Antimicrobial activity against blaVIM-4-producing multidrug-resistant Klebsiella pneumoniae VA-416/02 clinical isolate assessed as meropenem MIC using cation-adjusted Mueller-Hinton broth at 16 ug/ml by broth microdilution method (reference value: […] ug/ml). The series is classed as functional. The settings on record: dose 16 µg/ml. In outline: (§4)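 Checkerboard broth microdilution in cation-supplemented Mueller–Hinton broth, inoculum 5×10^4 CFU/well, per CLSI. […] The average fractional inhibitory concentration index was computed from the checkerboard.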

For series [15], the system named is Bacteria. Nature of the series: Binding affinity to bacterial VIM-2 (unknown origin) assessed as Gibbs free energy by isothermal calorimetric assay. Put shortly:
as §3

In series [16] the test system is Bacteria. Nature of the series: Binding affinity to bacterial VIM-2 (unknown origin) assessed as change in enthalpy by isothermal calorimetric assay. In outline: as §3
For series [17], the system named is Klebsiella pneumoniae. The series is described as follows: Antimicrobial activity against blaVIM-4-producing multidrug-resistant Klebsiella pneumoniae VA-416/02 clinical isolate assessed as meropenem MIC using cation-adjusted Mueller-Hinton broth at 32 ug/ml by broth microdilution method (reference value: […] ug/ml). The series is classed as functional. Particulars: dose 32 µg/ml. In outline:
as §4

As to `Cc1[nH]cnc1CN(Cc1c[nH]cn1)[C@@H](CCCn1c(-c2ccccc2)n[nH]c1=S)C(=O)O`, in series [1], the inhibition – broadly, how much of the control response was suppressed – turned out to be 58%. In addition, the inhibition constant Ki (usually a dissociation constant, usually derived from enzyme kinetics or from competition with a known ligand) in series [2] was determined as 0.38 µM. In addition, the MIC (as a rule, the smallest concentration in the dilution series that meets the test's criterion for growth inhibition) in the series with Klebsiella pneumoniae [3] amounted to 0.03 mg/L. Moreover, the CC50 (usually the concentration at which the toxic effect on the cells reaches its halfway point) at 24 h in series [4] came out at 105 µM.
Consider `O=C(O)[C@H](CCn1c(-c2ccccc2)n[nH]c1=S)N(Cc1c[nH]cn1)Cc1c[nH]cn1`, for which the Ki in series [2] was found to be 0.39 µM. Further, the MIC in the series on Klebsiella pneumoniae [3] is 0.03 mg/L. Further, the CC50 at 24 h in [4] is greater than 250 µM.
Take `O=C(O)[C@H](CCCn1c(-c2ccccc2)n[nH]c1=S)N(Cc1ccccn1)Cc1ccccn1`: in the series on Bacteria [5], the Activity turned out to be 1.09 equiv. Also, the values for the inhibition (in the series on Bacteria [6]; in series [1]) were less than 30% and 30%, respectively. For the same compound, the Ki in series [2] was found to be 1.7 µM. Besides, the MIC with Klebsiella pneumoniae [3] worked out at 0.03 mg/L. Further, the deltaH in [7] amounted to 25.1 kJ/mol. Further, the result in [8] and in series [9] was inactive. For the same compound, the inhibition entry in the series on Bacteria [10] and in the series on Bacteria [11] was “Active” throughout. For the same compound, the equilibrium dissociation constant (Kd) (in general, the constant that tells how readily two partners part at equilibrium) in [12] was found to be 0.01 µM.
For the compound `O=C(O)[C@H](CCCn1c(-c2ccccc2)n[nH]c1=S)N(Cc1c[nH]cn1)Cc1c[nH]cn1`, the Activity with Bacteria [5] came to 1.09 equiv. The inhibition in the series on Bacteria [6] worked out at 40%. Besides, the TdeltaS in the series on Bacteria [13] is -5.86 kJ/mol. The Ki in series [2] came to 0.15 µM. For the same compound, the values for the MIC in the series with Klebsiella pneumoniae [3], with Klebsiella pneumoniae [14] and in the series on Klebsiella pneumoniae [17] were 0.03 mg/L, 0.06 mg/L and 0.03 mg/L, respectively. Also, the values for the deltaH (in [7]; in the series with Bacteria [16]) were 20.9 kJ/mol and -41 kJ/mol, respectively. Besides, the outcome in series [8] and in series [9] was Active. Besides, the deltaG in the series on Bacteria [15] was -35.1 kJ/mol. In addition, the CC50 at 24 h in [4] was greater than 250 µM. Moreover, in the series on Bacteria [10], the inhibition entry is “Active”. For the same compound, the Kd in [12] stood at 0.01 µM.
For `O=C(O)[C@H](CCCn1c(-c2ccc3ccccc3c2)n[nH]c1=S)N(Cc1c[nH]cn1)Cc1c[nH]cn1`, the Ki in series [2] was determined as 0.52 µM. Further, the MIC in the series on Klebsiella pneumoniae [3] was 0.03 mg/L.
